Published values gathered from unrelated publications.
Lines come from different studies, so protocols differ.
Target: Alpha-2A adrenergic receptor (ADRA2A, Homo sapiens, UniProt P08913)
One construct used (P08913 1-465): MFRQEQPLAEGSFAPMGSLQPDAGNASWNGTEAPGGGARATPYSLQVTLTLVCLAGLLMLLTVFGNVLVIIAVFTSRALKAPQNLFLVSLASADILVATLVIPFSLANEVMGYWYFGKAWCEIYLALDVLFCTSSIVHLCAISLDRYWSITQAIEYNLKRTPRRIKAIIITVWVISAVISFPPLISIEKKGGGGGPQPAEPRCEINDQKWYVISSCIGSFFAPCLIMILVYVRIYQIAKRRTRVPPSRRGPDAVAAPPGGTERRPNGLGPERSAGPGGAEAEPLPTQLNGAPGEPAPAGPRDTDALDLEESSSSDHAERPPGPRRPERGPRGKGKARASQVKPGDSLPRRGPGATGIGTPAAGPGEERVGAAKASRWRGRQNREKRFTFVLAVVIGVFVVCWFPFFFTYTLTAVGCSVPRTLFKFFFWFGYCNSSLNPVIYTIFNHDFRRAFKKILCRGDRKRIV

Compound	assay	setting	measurement	result
COc1ccc(S(=O)(=O)N2CCCCC2)cc1C	ligand displacement, radioligand	10 µM	inhibition	< 30%
CC(C)Cn1cnc2c(N)nc3ccccc3c21	ligand displacement, radioligand	10 µM	inhibition	58%
CC(C)N1CCC[C@H]1CNC(=O)c1cn(C2CCCC2)c(=O)c2c1c1ccccc1n2C	ligand displacement, radioligand	10 µM	inhibition	37%
Clc1ccc2c(C3CCN(CCc4c[nH]c5ccccc45)CC3)c[nH]c2c1	ligand displacement, radioligand	10 µM	inhibition	82%
N#CC1(c2ccccn2)CCN(Cc2cc(C(=O)O)c(=O)n3ccccc23)CC1	cell-free assay	10 µM	inhibition	-25.7%
COCc1c(-c2cc3cc(C)cc(OC)c3s2)c2c(N)ncnn2c1CN1CCNC(=O)C1	ligand displacement, radioligand	10 µM	inhibition	26%
Nc1ncc(-c2nc(N3CCOCC3)nc(N3CCOCC3)n2)c(C(F)F)n1	cell-free assay, radioligand	10 µM	remaining signal	114%
Cc1c(N2CCNCC2)nc2ccc(Br)cc2c1C(=O)NC[C@H](CCC(=O)O)c1ccccc1Cl	ligand displacement	10 µM	inhibition	65%
O=C(Nc1cccnn1)N1CCN([C@@H]2CCOc3cc(C(F)(F)F)ccc32)CC1	ligand displacement	20 µM	inhibition	7%
